We go through nine molecules from ChEMBL document CHEMBL1121883, “1-(Naphthylalkyl)-1H-imidazole derivatives, a new class of anticonvulsant agents” (J Med Chem, 1981).

The structures appear in SMILES notation. Values joined by “and” are separate entries in the source; they are usually repeats but may differ in a detail not shown here. Identical values can stand only once.

One may read the ED50 as the dose at which the effect has come halfway, by size or by number of responders. A lower ED50 goes with an effect at a small dose. What is called LD50 is the dose at which mortality reaches 50%. Lower therefore signals greater toxicity.

Series [1] has as its system Mus musculus. The series can be described thus: Protective index is defined as ND50 (i.p.) divided by MES ED50(i.p.). The series is classed as functional. The essentials: (§1)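 Ratio of ND50 from the wire traction test to MES ED50, both measured by the same route (ip or oral) in the same animals. Quantal dose-response data for each were evaluated by Litchfield-Wilcoxon.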

For series [2], the system named is Mus musculus. The series can be described thus: Compound was evaluated for anticonvulsant activity by maximal electroshock assay(MES) in mice after ip administration; 14-24. The series is classed as functional. A digest of the protocol: (§2)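 Male Hilltop ICR-derived mice (19-30 g), groups of 8-10, dosed ip with compound or aqueous vehicle. After 15 min pretreatment, a transcorneal 60-Hz, 50 mA shock was given for 0.2 s. Just before the shock, each mouse was tested on a horizontal wire (10 s). Quantal data were analysed by Litchfield-Wilcoxon to give ED50 with 95% confidence limits.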
Background: In the maximal electroshock model the usual endpoint is tonic extension of the hind limbs.

The test system of series [3] is Mus musculus. Kind of series: Dose of compound causing a neurological deficit in 50% of mice after ip administration; 34-82. The class given is functional. A digest of the protocol:
(§3)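 Traction test in male Hilltop ICR-derived mice (19-30 g, groups of 8-10) just before electroshock, 15 min after ip or 30 min after oral dosing. Mice placed on a 16-gauge, 65-cm copper wire 40 cm above the table; deficit scored as failure to stay on for 10 s. ND50 with 95% limits by Litchfield-Wilcoxon.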

Series [4] deals with Mus musculus. The series can be described thus: Dose causing a neurological deficit in 50% of mice after ip administration. The class given is functional. The essentials: as §3
The subject of series [5] is Mus musculus. Kind of series: compound was evaluated for anticonvulsant activity by maximal electroshock assay(MES) in mice after ip administration. The class given is functional. The essentials:
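Male Hilltop ICR-derived mice, 19-30 g, groups of 8-10, given compound or aqueous vehicle […] before transcorneal electroshock (50 mA, 60 Hz, 0.2 s). Shock delivered after the traction test. ED50 with 95% confidence limits estimated from quantal data by Litchfield-Wilcoxon.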

Series [6] concerns Mus musculus. The series can be described thus: Compound was evaluated for anticonvulsant activity by maximal electroshock assay(MES) in mice after po administration; 33-62. The series is classed as functional. The essentials: (§4)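 Male Hilltop ICR-derived mice (19-30 g), groups of 8-10, given compound or aqueous vehicle orally. The transcorneal 60-Hz shock (50 mA, 0.2 s) followed a 30 min pretreatment and a wire-hang neurological check (10 s). ED50 and 95% confidence limits were obtained from quantal data by the Litchfield-Wilcoxon method.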

The test system of series [7] is Mus musculus. Kind of series: Dose of compound causing a neurological deficit in 50% of mice after ip administration; 32-89. The series is classed as functional. A digest of the protocol:
as §3

The subject of series [8] is Mus musculus. Kind of series: Dose causing a neurological deficit in 50% of mice following p.o. administration. The class given is functional. The essentials: as §3
For series [9], the system named is Mus musculus. Kind of series: Protective index defined as ND50 (p.o.) divided by MES ED50(op). The class given is functional. The essentials:
as §1

Series [10] is described as follows: Lethal dose was measured in mice after ip administration. The class given is toxicity, organism-based. The conditions noted are these: mouse, in vivo. A digest of the protocol: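 Male Simonsen ICR-derived mice (16-24 g), groups of three, given compound ip in increasing doses within a behavioral screen. Deaths counted on day 5, and LD50 estimated from 5-day survival. Quantal data analysed by the Litchfield-Wilcoxon method.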

Series [11] has as its system Rattus norvegicus. Kind of series: Compound was evaluated for anticonvulsant activity by maximal electroshock assay(MES) in rat after po administration. The class given is functional. A digest of the protocol: (§5)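 Male Simonsen Sprague-Dawley-derived rats, 80-110 g, groups of 8-10, dosed with compound or aqueous vehicle; pretreatment 15 min after ip or 30 min after oral dosing. Transcorneal electroshock, 150 mA, 60 Hz, 0.2 s, given after the wire test. ED50 with 95% confidence limits from quantal data by Litchfield-Wilcoxon.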

The test system of series [12] is Rattus norvegicus. Kind of series: Dose of compound causing a neurological deficit in 50% of rat after ip administration. The class given is functional. The essentials:
(§6)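 Rats (Simonsen Sprague-Dawley-derived, 80-110 g, groups of 8-10) placed on a suspended 16-gauge, 65-cm copper wire just before electroshock. Deficit scored as inability to remain for 8 s. Pretreatment was 15 min ip or 30 min oral. Quantal data analysed by Litchfield-Wilcoxon to give ND50 with 95% limits.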

For series [13], the system named is Rattus norvegicus. Kind of series: Compound was evaluated for anticonvulsant activity by maximal electroshock assay(MES) in rat after ip administration.
The test system of series [14] is Mus musculus. The series can be described thus: compound was evaluated for anticonvulsant activity by maximal electroshock assay(MES) in mice after po administration. The class given is functional. A digest of the protocol: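 Male Hilltop ICR-derived mice, 19-30 g, groups of 8-10, dosed orally with compound or aqueous vehicle. Transcorneal electroshock (50 mA, 60 Hz, 0.2 s) delivered 30 min after dosing, immediately after a wire-hang neurological test. ED50 with 95% confidence limits estimated from quantal data by Litchfield-Wilcoxon.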

In series [15] the test system is Mus musculus. The series can be described thus: Anticonvulsant activity in mouse maximal electroshock assay following i.p. administration. The class given is functional. The conditions noted are these: ip. A digest of the protocol: as §2
The subject of series [16] is Rattus norvegicus. The series can be described thus: Dose of compound causing a neurological deficit in 50% of rat after po administration. The series is classed as functional. A digest of the protocol:
as §6

In series [17] the test system is Rattus norvegicus. Kind of series: Compound was evaluated for anticonvulsant activity by maximal electroshock assay(MES) in rat after po administration; 31-105. The class given is functional. The essentials: as §5
The test system of series [18] is Mus musculus. The series can be described thus: Compound was evaluated for anticonvulsant activity by maximal electroshock assay(MES) in mice after ip administration; 18-25. The class given is functional. A digest of the protocol:
as §2

The subject of series [19] is Mus musculus. Kind of series: Dose of compound causing a neurological deficit in 50% of mice after ip administration; 53-96. The class given is functional. A digest of the protocol:
as §3

Series [20] relates to Mus musculus. The series can be described thus: Compound was evaluated for anticonvulsant activity by maximal electroshock assay(MES) in mice after po administration; 55-105. The series is classed as functional. A digest of the protocol: as §4
Series [21] relates to Mus musculus. The series can be described thus: Compound was evaluated for anticonvulsant activity by maximal electroshock assay(MES) in mice after ip administration; 27-41. The series is classed as functional. A digest of the protocol:
as §2

Series [22] has as its system Mus musculus. The series can be described thus: Compound was evaluated for anticonvulsant activity by maximal electroshock assay(MES) in mice after po administration; 34-89. The class given is functional. A digest of the protocol: as §4
For series [23], the system named is Mus musculus. The series can be described thus: Dose of compound causing a neurological deficit in 50% of mice after ip administration; 20-35. The series is classed as functional. The essentials: as §3
In series [24] the test system is Mus musculus. Kind of series: Compound was evaluated for anticonvulsant activity by maximal electroshock assay(MES) in mice after ip administration; 37-68. The class given is functional. The essentials: as §2
Series [25] has as its system Rattus norvegicus. Kind of series: Dose of compound causing a neurological deficit in 50% of rat after ip administration; 119-211. The series is classed as functional. A digest of the protocol: as §6
The test system of series [26] is Rattus norvegicus. Kind of series: Compound was evaluated for anticonvulsant activity by maximal electroshock assay(MES) in rat after po administration; 30-125. The series is classed as functional. The essentials:
as §5

In series [27] the test system is Mus musculus. Kind of series: Compound was evaluated for anticonvulsant activity by maximal electroshock assay(MES) in mice after po administration; 55-125. The series is classed as functional. The essentials: as §4
Series [28] has as its system Mus musculus. The series can be described thus: Compound was evaluated for anticonvulsant activity by maximal electroshock assay(MES) in mice after ip administration; 31-39. The series is classed as functional. A digest of the protocol:
as §2

In series [29] the test system is Mus musculus. The series can be described thus: Dose of compound causing a neurological deficit in 50% of mice after ip administration; 80-115. The class given is functional. The essentials:
as §3

Series [30] relates to Rattus norvegicus. The series can be described thus: Compound was evaluated for anticonvulsant activity by maximal electroshock assay(MES) in rat after ip administration; 14-33. The class given is functional.

Consider `COC(Cn1ccnc1)c1cccc2ccccc12` (stereo unspecified), for which the PI in [1] came out at 2.7. In series [2], this molecule came in with an ED50 of 19 mg/kg. Moreover, the ND50 in series [3] stood at 51 mg/kg.
Take `COC(Cn1ccnc1)(OC)c1ccc2ccccc2c1`: the ND50 in [4] is over 40 mg/kg. Besides, the ED50 in series [5] is over 40 mg/kg.
Turning to `CC1(C)COC(Cn2ccnc2)(c2ccc3ccccc3c2)OC1.Cl`, the PI in series [1] is recorded as 2; in series [9], over 2.1. For the same molecule, in [6], it took a dose of 47 mg/kg to reach the 50% effect level (ED50). The ND50 in [7] is 52 mg/kg; in series [8], over 100 mg/kg. The molecule also gave an LD50 in series [10] of over 100 mg/kg.
Consider `O=C1NC(=O)C(c2ccccc2)(c2ccccc2)N1` [PHENYTOIN], for which, in series [1], the PI was over 23.1. Besides, the 50% effective dose (ED50) in series [11] came out at 85 mg/kg; in series [13], 21 mg/kg; in [14], 22 mg/kg; in series [15] it was 13 mg/kg. Further, the ND50 is over 300 mg/kg in series [12], over 300 mg/kg in series [4], over 200 mg/kg in series [8] and over 300 mg/kg in series [16]. This molecule registered an LD50 in [10] of over 300 mg/kg.
In the case of `Cc1ccc2cccc(C(=O)Cn3ccnc3)c2c1.Cl`, the PI in series [1] was 3.3; in series [9], >4.1 and >1.9. The ED50 in series [17] amounted to 52 mg/kg; in series [18], 22 mg/kg; in series [20], 74 mg/kg. Further, the ND50 was over 300 mg/kg in series [8], over 100 mg/kg in [16] and 73 mg/kg in series [19].
Turning to `c1ccc2cc(C3(CCn4ccnc4)OCCO3)ccc2c1`, the PI in series [1] is reported as over 2.9. The same molecule came in with an ED50 in series [21] of 35 mg/kg. In series [4], this molecule yielded an ND50 of over 100 mg/kg.
As for `CC1CCOC(Cn2ccnc2)(c2ccc3ccccc3c2)O1` (stereo unspecified), the PI is on record as 1.4 in [1] and over 1.8 in series [9]. This molecule also displayed an ED50 in [22] of 56 mg/kg. Besides, the figures for the ND50 in series [8] and in series [23] were over 100 mg/kg and 26 mg/kg, respectively.
As to `Cl.O=C(Cn1ccnc1)c1ccc2cc(Cl)ccc2c1`, the PI in series [1] is reported as over 2. This molecule returned an ND50 in series [4] of over 100 mg/kg. In series [24], this molecule displayed an ED50 of 51 mg/kg.
On to `OC(Cn1ccnc1)c1cccc2ccccc12` (stereo unspecified), for which the PI in series [1] is 2.6 and 6.4; in series [9], >3.7 and >4.8. Also, the ND50 in series [25] is 153 mg/kg; in [8] it was over 300 mg/kg; in series [29] it was 89 mg/kg; in series [16], over 300 mg/kg. The ED50 in series [26] amounted to 62 mg/kg; in series [27], 82 mg/kg; in [28], 34 mg/kg; in series [30] it was 24 mg/kg. The LD50 in series [10] was over 300 mg/kg.
